Hits are enriched below; roughly 2.5% of the tested compounds scored in any of these assays.
SENP8 block-1 – blocks the human protease SENP8 | hit rate 1.2% among 330,000 | purified SENP8, Z-RLRGG-aminoluciferin cleavage, luminescence | Q96LD8 | AID 2540 | inhibition, % at 10 µM; in the data active = inhibition above about 50%
Target sequence (Q96LD8 whole entry, looked up): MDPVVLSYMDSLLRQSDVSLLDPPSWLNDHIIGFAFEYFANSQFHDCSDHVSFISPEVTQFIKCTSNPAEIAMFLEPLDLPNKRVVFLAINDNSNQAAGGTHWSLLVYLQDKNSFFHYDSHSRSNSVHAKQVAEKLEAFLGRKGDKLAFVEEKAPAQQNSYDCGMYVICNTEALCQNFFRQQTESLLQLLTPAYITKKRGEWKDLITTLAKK
SENP7 inh – inhibitors of human SENP7 protease. recombinant SENP7, Z-RLRGG-aminoluciferin luminescence, 40 min. Q9BQF6. hit rate 1.5% among 330,000. inhibition, % at 5 µM;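 active = inhibition above about 50% at the single test dose, limit read from the data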;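 note: plate controls were DMSO with enzyme for no effect and no enzyme buffer wells for full effect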
SENP1 FRET inh – inhibitors of human SENP1 SUMO protease catalytic domain; recombinant SENP1 catalytic domain, CyPet-SUMO1-YPet FRET cleavage; inhibition, % at 10 µM; hit rate 0.21% among 360,000; AID 624204;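 active = inhibition at least 30% at 10 µM, raw YFP signal under a set limit, fluorescence ratio 0.5 to 1.5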;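 note: 0% = enzyme with DMSO and 100% = no enzyme wells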
Target sequence (Q9P0U3 419-644 limits assumed): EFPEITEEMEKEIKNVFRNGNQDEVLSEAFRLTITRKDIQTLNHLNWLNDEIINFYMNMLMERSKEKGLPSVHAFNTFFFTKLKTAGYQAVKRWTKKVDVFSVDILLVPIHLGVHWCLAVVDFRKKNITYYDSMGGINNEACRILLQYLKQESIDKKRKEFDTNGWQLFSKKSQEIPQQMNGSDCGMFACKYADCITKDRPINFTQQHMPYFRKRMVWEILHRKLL
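Assay system: hSENP1 catalytic domain, recombinant. Amount: SENP1 enzyme, 20 pM final. Schedule: 50 min reaction, RT, dark. Technique: FRET, CFP and YFP emission. Control set: no-enzyme wells low, DMSO-plus-enzyme wells high control.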
SENP6 block – inhibitors of human SENP6 protease. Q9GZR1. Recombinant SENP6 catalytic domain, aminoluciferin luminescence. inhibition, % at 10 µM. hit rate 1.8% among 330,000. AID 2599;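 active = inhibition above about 50% at the single tested dose, limit read from the data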;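 note: plate controls were DMSO wells with enzyme for no effect and DMSO wells lacking enzyme for full effect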
SENP8 block-2 – inhibitors of human SENP8 protease; hit rate 0.64% among 360,000; recombinant SENP8, Nedd8 substrate fluorescence; inhibition, % at 20 µM; in the data active = inhibition mostly above about 40%, no sharp cut-off; inactive = mostly below about 27%
SENP8 conf – human SENP8 inhibition, confirmed; shares compounds with SENP7 inh; Recombinant SENP8, Z-RLRGG-aminoluciferin luminescence, 60 min; inhibition, % at 12.5 µM; hit rate 40% among 6,200; AID 488912;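 active = mean inhibition across replicates above about 50%, limit read from the data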
SENP6 confirm – human SENP6 inhibition, confirmed | shares compounds with SENP7 inh | recombinant SENP6, Z-RLRGG-aminoluciferin luminescence | inhibition, % at 12.5 µM | hit rate 58% among 6,200
SENP7 conf – confirmation of human SENP7 protease inhibitors; shares compounds with SENP7 inh; recombinant SENP7, Z-RLRGG-aminoluciferin luminescence, 40 min; inhibition, % at 12.5 µM; hit rate 69% among 6,200; AID 488917
Casp3 select – inhibits human caspase-3 in SENP selectivity test; shares compounds with SENP7 inh; purified caspase-3, Z-DEVD-aminoluciferin luminescence, 60 min; inhibition, % at 12.5 µM; hit rate 60% among 6,200; AID 488918;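 active = mean inhibition above about 50%, limit read from the data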;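 note: plate controls were enzyme with DMSO for no effect and wells without caspase-3 for full effect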
Target sequence (P42574 28-227 limits assumed): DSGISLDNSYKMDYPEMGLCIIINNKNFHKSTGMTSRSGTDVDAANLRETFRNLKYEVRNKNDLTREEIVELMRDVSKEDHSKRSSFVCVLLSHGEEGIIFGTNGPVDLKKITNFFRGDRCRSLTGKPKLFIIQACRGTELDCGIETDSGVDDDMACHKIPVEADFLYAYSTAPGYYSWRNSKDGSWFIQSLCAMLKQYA
SENP luc ctr – interferes with luciferase luminescence in SENP counter-screen; AID 488919; shares compounds with SENP7 inh; inhibition, % at 12.5 µM; Pre-incubated SENP8/Z-RLRGG-aminoluciferin, luciferase luminescence interference; hit rate 39% among 6,200;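 active = mean inhibition above about 50% when retested at one dose, limit read from the data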;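 note: plate controls were DMSO wells with completed reaction for no effect and substrate without enzyme for full effect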
* marks the source's active call; other numbers are inactive results; i = inactive; . = no result shown; ! = not confirmed by another sample.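 Rule for the calls, unless noted: active = mean inhibition above about 50% in the one-dose retest (limit read from the data); inactive = the rest.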

SMILES | SENP8 block-1 | SENP7 inh | SENP1 FRET inh | SENP6 block | SENP8 block-2 | SENP8 conf | SENP6 confirm | SENP7 conf | Casp3 select | SENP luc ctr
Cc1noc(C)c1C(=O)Nc1nc(-c2cccs2)cs1 | 28 | 21 | 0 | 46 | -11 | . | . | . | . | .
CCN(C(=O)CSc1nnc(C)n1-c1ccccc1)C1CCS(=O)(=O)C1 (centres undefined) | -6 | 1 | 1 | -27 | 32 | . | . | . | . | .
O=C(Nc1ccc2c(c1)OCCO2)c1cccc(C(=O)Nc2ccc3c(c2)OCCO3)c1 | 5 | -3 | 1 | 4 | 14 | . | . | . | . | .
Cc1cc(C(=O)Nn2cnnc2)ccc1[N+](=O)[O-] | 72* | 78* | 2 | 81* | 17 | 69* | 65* | 92* | 93* | 76*
O=C(Nc1nc2c(Cl)cccc2s1)c1ccc(Br)o1 | -2 | 2 | -13 | -2 | -155 | . | . | . | . | .
COC(=O)c1cccc(Oc2cccc(Cl)n2)c1 | -1 | 14 | -1 | 8 | 3 | . | . | . | . | .
COc1ccc(-n2nc3ccc(N)cc3n2)cc1Cl | 88* | 59* | -25 | 86* | -307 | 40 | 81* | 95* | 57* | 46
Cc1cc(C(=O)Nc2ccc3c(c2)OCCO3)c(C)o1 | 32 | 51* | 2 | -40 | 14 | 46 | 47 | 84* | 81* | 67*
NC(=O)C1CCCN(CC(O)COCc2ccc(Cl)cc2)C1 (centres undefined) | -3 | 8 | 1 | -45 | 8 | . | . | . | . | .
Cc1ccccc1OCCNc1cc(N2CC(C)NC(C)C2)ccc1[N+](=O)[O-] (centres undefined) | -7 | -4 | 3 | -22 | 25 | . | . | . | . | .
O=C(Nc1ccc(-c2nc3ccccc3[nH]2)cc1)c1ccco1 | 84* | 86* | 0 | 91* | -69 | 87* | 87* | 96* | 88* | 65*
Cn1c(=O)c2c(O)c(Cc3ccccc3)c(=O)[nH]c2n(C)c1=O | 4 | 29 | -3 | 61* | 7 | 42 | 39 | 66* | 64* | 8
CC(C)(C)c1ccc(C(=O)Nc2cnccn2)cc1 | 29 | 55* | -3 | 52* | 10 | 38 | 47 | 60* | 63* | 30
COc1ccc(CC(=O)Nc2nc(OCC(F)(F)F)cnc2-c2ccc(Cl)cc2Cl)cc1 | . | . | 0 | . | -4 | . | . | . | . | .
O=C(Nc1ccc2c(c1)OCCO2)c1cccc(Cl)c1 | 77* | 85* | 1 | 87* | 14 | 7 | 86* | 97* | 85* | 86*
Cc1ccc(Nc2nc(N)c3ccccc3n2)cc1C | 93* | 92* | 0 | -10 | -101 | 94* | 96* | 101* | 94* | 96*
CS(=O)(=O)N(CC(=O)N1CCCC1)Cc1ccc(Cl)c(Cl)c1 | -7 | 2 | 0 | 5 | 19 | . | . | . | . | .
O=C(Nc1ccc2c(c1)oc1ccccc12)c1ccc(Br)o1 | 21 | 77* | 0 | 48 | -25 | 6 | 16 | 28 | 11 | 5
COc1ccc(C)cc1-n1nnnc1SCC(=O)NC1CCS(=O)(=O)C1 (centres undefined) | 6 | 4 | 2 | -1 | 0 | . | . | . | . | .
COc1cc(/C=N/Nc2nc3ccccc3s2)cc([N+](=O)[O-])c1O | 58* | 32 | 1 | 11 | 42* | 5 | 15 | 4 | 14 | 1
Cc1ccc(O)c(-c2cc(-c3ccc(F)cc3)no2)c1 | 57* | 81* | 0 | 77* | -314 | 24 | 68* | 56* | 68* | 4
COc1ccc(C2Nc3ccccc3C(=O)N2Cc2ccco2)cc1CN1C(=O)c2ccccc2C1=O (centres undefined) | -1 | 66*! | 0 | -4 | -67 | 3 | 8 | 10 | 5 | 6
Cc1ccc(C(=O)Cc2ccccc2)cc1 | . | . | 1 | . | 12 | . | . | . | . | .
Cc1ccccc1C(=O)Nc1ccc(Br)cn1 | 39 | 51* | 1 | 59* | 6 | 7 | 40 | 79* | 63* | 16
COc1cccc(N/C=C/C(=O)c2ccc(C)cc2)c1 | 95* | 96* | -65 | 91* | -174 | 96* | 98* | 101* | 94* | 93*
SMILES | SENP8 block-1 | SENP7 inh | SENP1 FRET inh | SENP6 block | SENP8 block-2 | SENP8 conf | SENP6 confirm | SENP7 conf | Casp3 select | SENP luc ctr
CCC1CCCCN1C(=O)COC(=O)c1cc(=O)[nH]c2ccccc12 (centres undefined) | 11 | -5 | 3 | -11 | -303 | . | . | . | . | .
Cc1ccc(C)c(N/C=C(\C#N)c2nc3ccccc3o2)c1 | -5 | -5 | -8 | 2 | 4 | . | . | . | . | .
CC[C@H](C)[C@H](NC(N)=O)C(=O)Nc1ccccc1F | 5 | -7 | 1 | -24 | 13 | . | . | . | . | .
CN1CCSc2ccc(C(=O)Nc3ccc(Cl)cc3)cc21 | -18 | 5 | -14 | -28 | -424 | . | . | . | . | .
CCOC(=O)c1csc(NC(=O)c2ccc3c(c2)OCCO3)n1 | -9 | 3 | 1 | -2 | -9 | . | . | . | . | .
COc1ccc(NC(=O)c2ccc(Cn3cc(Cl)cn3)cc2)cc1 | -4 | -2 | 0 | -8 | 6 | . | . | . | . | .
Cc1csc(NC(=O)c2cnc3ccccc3n2)n1 | 2 | 12 | 3 | 20 | 4 | . | . | . | . | .
CCOc1cc(/C=C2/C(=O)N(c3ccccc3)N=C2C)ccc1OC(=O)c1ccco1 | 7 | 68* | 5 | 34 | 66* | -23 | -1 | -4 | -7 | -4
Cc1ccc(N(CC(=O)NC(C)C)C(=O)CCC(=O)Nc2nccs2)c(C)c1 | 7 | 2 | -1 | 4 | 16 | . | . | . | . | .
Cc1ccc(OCc2nc(-c3cccs3)no2)c([N+](=O)[O-])c1 | 37 | 53* | 1 | -23 | 8 | 66* | 65* | 80* | 45 | 9
Cc1c(C)c2ccc(OCC(=O)Nc3nccs3)cc2oc1=O | 51* | 84* | 1 | 56* | -389 | 6 | 9 | 33 | 42 | 2
Cc1nc(SCCC(=O)O)c2cc(-c3ccccc3)sc2n1 | 71* | 60* | 0 | 72* | -83 | 46 | 76* | 14 | 82* | 48
CCCN1C2=C(C(=O)CC(C)(C)C2)C(c2ccc(F)cc2)C2=C1c1ccccc1C2=O (centres undefined) | -2 | 13 | 1 | 9 | 24 | . | . | . | . | .
COc1cccc(/C=N/Nc2nccnc2Cl)c1O | 96* | 100* | 2 | 97* | -12 | 98* | 99* | 102* | 98* | 88*
O=C1NC[C@H](CC2CCCCC2)N(CCc2cccc(F)c2)C1=O | 2 | 2 | 0 | 0 | 24 | . | . | . | . | .
O=C1C(C=Nc2ccccc2)=C(O)c2ccccc21 | 92* | 99* | -1 | 98* | 32 | 87* | 88* | 100* | 94* | 61*
CCO/C=C1\C(=O)N(c2ccccc2)C(=O)c2ccccc21 | 15 | -7 | -44 | 53* | -246 | 14 | 54* | 24 | 19 | -2

From PubChem
